Legend:
[1] = biological target: T1, Human immunodeficiency virus type 1 integrase (Human immunodeficiency virus 1, UniProt Q7ZJM1); experiment: Inhibition of HIV1 integrase activity by ELISA
Summary of the method: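 In vitro overall integrase reaction measured by enzyme-linked immunosorbent assay; IC50 is the concentration giving 50% inhibition of overall integrase activity; average ± SD.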

[2] = Selectivity index, ratio of CC50 for human MT4 cells to EC50 for HIV1 3B; format: toxicity, cell-based; settings: read-out: Ratio CC50/EC50
Summary of the method: (§1)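 Human lymphocyte MT-4 cultures infected with HIV-1; HIV-induced cytopathic effect read by MTT assay; EC50 is the concentration reducing cytopathic effect by 50%; average ± SD; SI is CC50/EC50.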

[3] = test system: Human immunodeficiency virus 1; experiment: Antiviral activity against HIV1 3B infected in human MT4 cells assessed as inhibition of virus-induced cytopathic effect by MTT assay; format: functional, organism-based; settings: Human immunodeficiency virus 1, 3B; summary of the method: as §1
[4] = Cytotoxicity against human MT4 cells by MTT assay; format: cell-based
Summary of the method: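 Uninfected MT-4 cells; viability read by MTT assay; CC50 is the concentration reducing viability by 50%; average ± SD; SI is CC50/EC50.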

[5] = biological target: T1, Human immunodeficiency virus type 1 integrase; experiment: Inhibition of HIV1 integrase strand transfer activity by ELISA
Summary of the method: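 Strand transfer step of integration measured in vitro by enzyme-linked immunosorbent assay; IC50 is the concentration giving 50% inhibition of strand transfer; average ± SD.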

T1 sequence (Q7ZJM1 whole entry): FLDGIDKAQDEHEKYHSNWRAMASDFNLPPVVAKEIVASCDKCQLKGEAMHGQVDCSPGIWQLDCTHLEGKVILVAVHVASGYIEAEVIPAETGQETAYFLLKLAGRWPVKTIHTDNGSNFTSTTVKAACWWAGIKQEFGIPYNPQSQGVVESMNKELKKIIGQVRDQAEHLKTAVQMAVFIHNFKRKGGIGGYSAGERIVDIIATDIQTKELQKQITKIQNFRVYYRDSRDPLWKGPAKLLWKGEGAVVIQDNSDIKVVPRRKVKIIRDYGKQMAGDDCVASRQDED

Row | SMILES | IC50 [1] [µM] | selectivity ratio [2] | EC50 [3] [µM] | CC50 [4] [µM] | IC50 [5] [µM]
1 | CCOC(=O)/C(O)=C/C(=O)c1cn(Cc2cc(F)c(F)c(F)c2)c2cccc(OC)c12 | 2 | 8.4 | 3.96 | 33.4 | 1.41
2 | COc1cccc2c1c(C(=O)/C=C(\O)C(=O)O)cn2Cc1ccc(F)c(F)c1 | 0.42 | 25 | 2.8 | 71 | 0.6
3 | COc1cccc2c1c(C(=O)/C=C(\O)C(=O)O)cn2Cc1ccc(F)c(F)c1F | 0.14 | 19.9 | 1.15 | 22.8 | 0.28
4 | CCOC(=O)/C(O)=C/C(=O)c1cn(Cc2ccc(F)cc2F)c2cccc(OC)c12 | 0.11 | 33.7 | 1.95 | 65.5 | 0.67
5 | COc1cccc2c1c(C(=O)/C=C(\O)C(=O)O)cn2Cc1ccccc1F | 0.07 | 228 | 0.31 | 70.5 | 0.04
6 | COc1cccc2c1c(C(=O)/C=C(\O)C(=O)O)cn2Cc1c(F)cccc1F | 0.13 | 108 | 0.41 | 44.3 | 0.08
7 | COc1cccc2c1c(C(=O)/C=C(\O)C(=O)O)cn2Cc1ccc(F)cc1 |  | 70 | 0.59 |  | 
8 | CCOC(=O)/C(O)=C/C(=O)c1cn(Cc2cc(F)ccc2F)c2cccc(OC)c12 | 1.41 | 13.1 | 3.15 | 41.2 | 0.4
9 | CCOC(=O)/C(O)=C/C(=O)c1cn(Cc2ccccc2F)c2cccc(OC)c12 | 0.38 | 45.3 | 1.4 | 63.3 | 0.72
10 | CCOC(=O)/C(O)=C/C(=O)c1cn(Cc2cccc(F)c2)c2cccc(OC)c12 | 0.3 | 28.5 | 2.21 | 63.2 | 2.26
11 | COc1cccc2c1c(C(=O)/C=C(\O)C(=O)O)cn2Cc1cc(F)cc(F)c1 | 0.44 | 10.6 | 2.78 | 29.5 | 0.24
12 | CCOC(=O)/C(O)=C/C(=O)c1cn(Cc2c(F)ccc(F)c2F)c2cccc(OC)c12 | 0.17 | 8.4 | 4.84 | 40.5 | 0.82
13 | CCOC(=O)/C(O)=C/C(=O)c1cn(Cc2cccc(F)c2F)c2cccc(OC)c12 | 0.005 | 11.1 | 1.9 | 21.1 | 0.012
14 | COc1cccc2c1c(C(=O)/C=C(\O)C(=O)O)cn2Cc1c(F)ccc(F)c1F | 0.13 | 75.5 | 0.65 | 49.4 | 0.16
15 | COc1cccc2c1c(C(=O)/C=C(\O)C(=O)O)cn2Cc1cc(F)ccc1F | 0.05 | 113 | 0.41 | 46.2 | 0.02
16 | CCOC(=O)/C(O)=C/C(=O)c1cn(Cc2c(F)cccc2F)c2cccc(OC)c12 | 0.36 | > 31.1 | 2.04 | 63.4 | 0.07
17 | CCOC(=O)/C(O)=C/C(=O)c1cn(Cc2ccc(F)c(F)c2)c2cccc(OC)c12 | 26.5 | > 2 | 80.1 | 125 | 1.56
18 | COc1cccc2c1c(C(=O)/C=C(\O)C(=O)O)cn2Cc1cc(F)c(F)c(F)c1 | 0.06 | 10.5 | 2.21 | 23.3 | 0.1
19 | CCOC(=O)/C(O)=C/C(=O)c1cn(Cc2cc(F)cc(F)c2)c2cccc(OC)c12 | 1.52 | > 5.8 | 5.94 | 34.7 | 2.74
20 | COc1cccc2c1c(C(=O)/C=C(\O)C(=O)O)cn2Cc1cccc(F)c1F | 0.01 | > 68.7 | 0.26 | 17.5 | 0.12
21 | CCOC(=O)/C(O)=C/C(=O)c1cn(Cc2ccc(F)c(F)c2F)c2cccc(OC)c12 | 3.01 | > 13 | 3.15 | 42.7 | 1.15
22 | COc1cccc2c1c(C(=O)/C=C(\O)C(=O)O)cn2Cc1cccc(F)c1 | 0.03 | 175 | 0.38 | 65.8 | 0.03
23 | COc1cccc2c1c(C(=O)/C=C(\O)C(=O)O)cn2Cc1ccc(F)cc1F | 0.01 | 50.7 | 0.41 | 20.8 | 0.02
